# System: Escherichia coli
# Assay: Antibacterial activity tested against Escherichia coli ATCC 8739
# Assay type: functional
# In short: (§1)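 MICs (µg/mL) determined by conventional agar dilution against a panel of eight Gram-negative and five Gram-positive reference strains.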
row,Structure (SMILES),MIC [mg/L]
1,Nc1cc2c(=O)c(C(=O)O)cn(C3CC3)c2cc1N1CCCC1,0.25
2,Cc1c(N2CCC3CCCCC3C2)c(N)cc2c(=O)c(C(=O)O)cn(C3CC3)c12 (stereo not given),4
3,Nc1cc2c(=O)c(C(=O)O)cn(C3CC3)c2cc1N1CCc2ccccc2C1,128
4,Cc1c(N2CCNCC2)c(N)cc2c(=O)c(C(=O)O)cn(C3CC3)c12,0.03
5,CC1CN(c2cc3c(cc2N)c(=O)c(C(=O)O)cn3C2CC2)CCN1 (stereo not given),0.03
6,Cc1c(N2CCCC2)c(N)cc2c(=O)c(C(=O)O)cn(C3CC3)c12,32

# System: Escherichia coli
# Assay: Antibacterial activity tested against Escherichia coli ISF 432
# Assay type: functional
# In short: as §1
row,Structure (SMILES),MIC [mg/L]
1,Nc1cc2c(=O)c(C(=O)O)cn(C3CC3)c2cc1N1CCCC1,0.25
2,Cc1c(N2CCC3CCCCC3C2)c(N)cc2c(=O)c(C(=O)O)cn(C3CC3)c12 (stereo not given),4
3,Nc1cc2c(=O)c(C(=O)O)cn(C3CC3)c2cc1N1CCc2ccccc2C1,32
4,Cc1c(N2CCNCC2)c(N)cc2c(=O)c(C(=O)O)cn(C3CC3)c12,0.03
5,CC1CN(c2cc3c(cc2N)c(=O)c(C(=O)O)cn3C2CC2)CCN1 (stereo not given),0.03
6,Cc1c(N2CCCC2)c(N)cc2c(=O)c(C(=O)O)cn(C3CC3)c12,1

# System: Enterobacter cloacae
# Assay: Antibacterial activity tested against Enterobacter cloacae OMNFI 174
# Assay type: functional
row,Structure (SMILES),MIC [mg/L]
1,Nc1cc2c(=O)c(C(=O)O)cn(C3CC3)c2cc1N1CCCC1,8
2,Cc1c(N2CCC3CCCCC3C2)c(N)cc2c(=O)c(C(=O)O)cn(C3CC3)c12 (stereo not given),4
3,Nc1cc2c(=O)c(C(=O)O)cn(C3CC3)c2cc1N1CCc2ccccc2C1,128
4,Cc1c(N2CCNCC2)c(N)cc2c(=O)c(C(=O)O)cn(C3CC3)c12,0.06
5,CC1CN(c2cc3c(cc2N)c(=O)c(C(=O)O)cn3C2CC2)CCN1 (stereo not given),0.25
6,Cc1c(N2CCCC2)c(N)cc2c(=O)c(C(=O)O)cn(C3CC3)c12,64

# System: Bacteria
# Assay: Geometric mean of antibacterial activity (Gram +ve bacteria) of the compound
# Assay type: functional
# In short: (§2)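 Geometric means calculated from agar-dilution MICs (µg/mL), taken separately across the five Gram-positive and the eight Gram-negative panel strains.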
row,Structure (SMILES),Geometric mean
1,Nc1cc2c(=O)c(C(=O)O)cn(C3CC3)c2cc1N1CCCC1,128
2,Cc1c(N2CCC3CCCCC3C2)c(N)cc2c(=O)c(C(=O)O)cn(C3CC3)c12 (stereo not given),0.186
3,Nc1cc2c(=O)c(C(=O)O)cn(C3CC3)c2cc1N1CCc2ccccc2C1,27.857
4,Cc1c(N2CCNCC2)c(N)cc2c(=O)c(C(=O)O)cn(C3CC3)c12,5.28
5,CC1CN(c2cc3c(cc2N)c(=O)c(C(=O)O)cn3C2CC2)CCN1 (stereo not given),10.556
6,Cc1c(N2CCCC2)c(N)cc2c(=O)c(C(=O)O)cn(C3CC3)c12,12.12

# System: not listed separately
# Assay: Geometric mean of antibacterial activity (Gram -ve bacteria) of the compound
# Assay type: functional
# In short: as §2
row,Structure (SMILES),Geometric mean
1,Nc1cc2c(=O)c(C(=O)O)cn(C3CC3)c2cc1N1CCCC1,6.73
2,Cc1c(N2CCC3CCCCC3C2)c(N)cc2c(=O)c(C(=O)O)cn(C3CC3)c12 (stereo not given),4
3,Nc1cc2c(=O)c(C(=O)O)cn(C3CC3)c2cc1N1CCc2ccccc2C1,107.635
4,Cc1c(N2CCNCC2)c(N)cc2c(=O)c(C(=O)O)cn(C3CC3)c12,0.158
5,CC1CN(c2cc3c(cc2N)c(=O)c(C(=O)O)cn3C2CC2)CCN1 (stereo not given),0.451
6,Cc1c(N2CCCC2)c(N)cc2c(=O)c(C(=O)O)cn(C3CC3)c12,22.627

# System: Klebsiella pneumoniae
# Assay: Antibacterial activity tested against Klebsiella pneumoniae (Klebsiella pneumoniae) ATCC 10031
# Assay type: functional
# In short: as §1
row,Structure (SMILES),MIC [mg/L]
1,Nc1cc2c(=O)c(C(=O)O)cn(C3CC3)c2cc1N1CCCC1,0.25
2,Cc1c(N2CCC3CCCCC3C2)c(N)cc2c(=O)c(C(=O)O)cn(C3CC3)c12 (stereo not given),0.125
3,Nc1cc2c(=O)c(C(=O)O)cn(C3CC3)c2cc1N1CCc2ccccc2C1,128
4,Cc1c(N2CCNCC2)c(N)cc2c(=O)c(C(=O)O)cn(C3CC3)c12,0.03
5,CC1CN(c2cc3c(cc2N)c(=O)c(C(=O)O)cn3C2CC2)CCN1 (stereo not given),0.03
6,Cc1c(N2CCCC2)c(N)cc2c(=O)c(C(=O)O)cn(C3CC3)c12,0.5

# System: Proteus vulgaris
# Assay: Antibacterial activity tested against Proteus vulgaris CNUR 5
# Assay type: functional
# In short: as §1
row,Structure (SMILES),MIC [mg/L]
1,Nc1cc2c(=O)c(C(=O)O)cn(C3CC3)c2cc1N1CCCC1,128
2,Cc1c(N2CCC3CCCCC3C2)c(N)cc2c(=O)c(C(=O)O)cn(C3CC3)c12 (stereo not given),64
3,Nc1cc2c(=O)c(C(=O)O)cn(C3CC3)c2cc1N1CCc2ccccc2C1,128
4,Cc1c(N2CCNCC2)c(N)cc2c(=O)c(C(=O)O)cn(C3CC3)c12,4
5,CC1CN(c2cc3c(cc2N)c(=O)c(C(=O)O)cn3C2CC2)CCN1 (stereo not given),32
6,Cc1c(N2CCCC2)c(N)cc2c(=O)c(C(=O)O)cn(C3CC3)c12,> 128

# System: Providencia stuartii
# Assay: Antibacterial activity tested against Providencia stuartii CNUR 5
# Assay type: functional
# In short: as §1
row,Structure (SMILES),MIC [mg/L]
1,Nc1cc2c(=O)c(C(=O)O)cn(C3CC3)c2cc1N1CCCC1,128
2,Cc1c(N2CCC3CCCCC3C2)c(N)cc2c(=O)c(C(=O)O)cn(C3CC3)c12 (stereo not given),1
3,Nc1cc2c(=O)c(C(=O)O)cn(C3CC3)c2cc1N1CCc2ccccc2C1,128
4,Cc1c(N2CCNCC2)c(N)cc2c(=O)c(C(=O)O)cn(C3CC3)c12,2
5,CC1CN(c2cc3c(cc2N)c(=O)c(C(=O)O)cn3C2CC2)CCN1 (stereo not given),16
6,Cc1c(N2CCCC2)c(N)cc2c(=O)c(C(=O)O)cn(C3CC3)c12,64

# System: Pseudomonas aeruginosa
# Assay: Antibacterial activity tested against P. ae (Pseudomonas aeruginosa) ATCC 9027
# Assay type: functional
# In short: as §1
row,Structure (SMILES),MIC [mg/L]
1,Nc1cc2c(=O)c(C(=O)O)cn(C3CC3)c2cc1N1CCCC1,128
2,Cc1c(N2CCC3CCCCC3C2)c(N)cc2c(=O)c(C(=O)O)cn(C3CC3)c12 (stereo not given),64
3,Nc1cc2c(=O)c(C(=O)O)cn(C3CC3)c2cc1N1CCc2ccccc2C1,128
4,Cc1c(N2CCNCC2)c(N)cc2c(=O)c(C(=O)O)cn(C3CC3)c12,1
5,CC1CN(c2cc3c(cc2N)c(=O)c(C(=O)O)cn3C2CC2)CCN1 (stereo not given),2
6,Cc1c(N2CCCC2)c(N)cc2c(=O)c(C(=O)O)cn(C3CC3)c12,> 128

# System: Shigella
# Assay: Antibacterial activity tested against Shigella enteritidis
# Assay type: functional
# In short: as §1
row,Structure (SMILES),MIC [mg/L]
1,Nc1cc2c(=O)c(C(=O)O)cn(C3CC3)c2cc1N1CCCC1,16
2,Cc1c(N2CCC3CCCCC3C2)c(N)cc2c(=O)c(C(=O)O)cn(C3CC3)c12 (stereo not given),2
3,Nc1cc2c(=O)c(C(=O)O)cn(C3CC3)c2cc1N1CCc2ccccc2C1,128
4,Cc1c(N2CCNCC2)c(N)cc2c(=O)c(C(=O)O)cn(C3CC3)c12,0.03
5,CC1CN(c2cc3c(cc2N)c(=O)c(C(=O)O)cn3C2CC2)CCN1 (stereo not given),0.25
6,Cc1c(N2CCCC2)c(N)cc2c(=O)c(C(=O)O)cn(C3CC3)c12,64

# System: Staphylococcus aureus
# Assay: Antibacterial activity against Staphylococcus aureus ATCC 6538
# Assay type: functional
# In short: as §1
row,Structure (SMILES),MIC [mg/L]
1,Nc1cc2c(=O)c(C(=O)O)cn(C3CC3)c2cc1N1CCCC1,128
2,Cc1c(N2CCC3CCCCC3C2)c(N)cc2c(=O)c(C(=O)O)cn(C3CC3)c12 (stereo not given),0.06
3,Nc1cc2c(=O)c(C(=O)O)cn(C3CC3)c2cc1N1CCc2ccccc2C1,128
4,Cc1c(N2CCNCC2)c(N)cc2c(=O)c(C(=O)O)cn(C3CC3)c12,2
5,CC1CN(c2cc3c(cc2N)c(=O)c(C(=O)O)cn3C2CC2)CCN1 (stereo not given),16
6,Cc1c(N2CCCC2)c(N)cc2c(=O)c(C(=O)O)cn(C3CC3)c12,4

# System: Staphylococcus aureus
# Assay: Antibacterial activity against Staphylococcus aureus MPR 5
# Assay type: functional
# In short: as §1
row,Structure (SMILES),MIC [mg/L]
1,Nc1cc2c(=O)c(C(=O)O)cn(C3CC3)c2cc1N1CCCC1,128
2,Cc1c(N2CCC3CCCCC3C2)c(N)cc2c(=O)c(C(=O)O)cn(C3CC3)c12 (stereo not given),0.06
3,Nc1cc2c(=O)c(C(=O)O)cn(C3CC3)c2cc1N1CCc2ccccc2C1,4
4,Cc1c(N2CCNCC2)c(N)cc2c(=O)c(C(=O)O)cn(C3CC3)c12,4
5,CC1CN(c2cc3c(cc2N)c(=O)c(C(=O)O)cn3C2CC2)CCN1 (stereo not given),16
6,Cc1c(N2CCCC2)c(N)cc2c(=O)c(C(=O)O)cn(C3CC3)c12,4

# System: Enterococcus faecalis
# Assay: Antibacterial activity tested against Streptococcus faecalis LEP Br
# Assay type: functional
# In short: as §1
row,Structure (SMILES),MIC [mg/L]
1,Nc1cc2c(=O)c(C(=O)O)cn(C3CC3)c2cc1N1CCCC1,128
2,Cc1c(N2CCC3CCCCC3C2)c(N)cc2c(=O)c(C(=O)O)cn(C3CC3)c12 (stereo not given),2
3,Nc1cc2c(=O)c(C(=O)O)cn(C3CC3)c2cc1N1CCc2ccccc2C1,128
4,Cc1c(N2CCNCC2)c(N)cc2c(=O)c(C(=O)O)cn(C3CC3)c12,16
5,CC1CN(c2cc3c(cc2N)c(=O)c(C(=O)O)cn3C2CC2)CCN1 (stereo not given),32
6,Cc1c(N2CCCC2)c(N)cc2c(=O)c(C(=O)O)cn(C3CC3)c12,64

# System: Staphylococcus epidermidis
# Assay: Antibacterial activity tested against Staphylococcus epidermidis CPHL A2
# Assay type: functional
# In short: as §1
row,Structure (SMILES),MIC [mg/L]
1,Nc1cc2c(=O)c(C(=O)O)cn(C3CC3)c2cc1N1CCCC1,128
2,Cc1c(N2CCC3CCCCC3C2)c(N)cc2c(=O)c(C(=O)O)cn(C3CC3)c12 (stereo not given),0.25
3,Nc1cc2c(=O)c(C(=O)O)cn(C3CC3)c2cc1N1CCc2ccccc2C1,16
4,Cc1c(N2CCNCC2)c(N)cc2c(=O)c(C(=O)O)cn(C3CC3)c12,4
5,CC1CN(c2cc3c(cc2N)c(=O)c(C(=O)O)cn3C2CC2)CCN1 (stereo not given),4
6,Cc1c(N2CCCC2)c(N)cc2c(=O)c(C(=O)O)cn(C3CC3)c12,16

# System: Staphylococcus epidermidis
# Assay: Antibacterial activity tested against Staphylococcus epidermidis HCF Berset C
# Assay type: functional
# In short: as §1
row,Structure (SMILES),MIC [mg/L]
1,Nc1cc2c(=O)c(C(=O)O)cn(C3CC3)c2cc1N1CCCC1,128
2,Cc1c(N2CCC3CCCCC3C2)c(N)cc2c(=O)c(C(=O)O)cn(C3CC3)c12 (stereo not given),0.125
3,Nc1cc2c(=O)c(C(=O)O)cn(C3CC3)c2cc1N1CCc2ccccc2C1,16
4,Cc1c(N2CCNCC2)c(N)cc2c(=O)c(C(=O)O)cn(C3CC3)c12,8
5,CC1CN(c2cc3c(cc2N)c(=O)c(C(=O)O)cn3C2CC2)CCN1 (stereo not given),4
6,Cc1c(N2CCCC2)c(N)cc2c(=O)c(C(=O)O)cn(C3CC3)c12,16

# From ChEMBL document CHEMBL1129660, “Studies on 6-aminoquinolones: synthesis and antibacterial evaluation of 6-amino-8-methylquinolones” (J Med Chem, 1996)
